# Most compounds without a hit are left out; they make up all but 6.3% or so of the library.
# M1 antagonist = blocks the rat M1 muscarinic receptor response to acetylcholine | P08482 | CHO-M1 cells, Fluo-4 calcium, ACh EC80 antagonist mode; hits give low values | B-score at 10 µM | hit rate 3.4% among 64,000 | AID 628;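 active = calcium fluorescence response, raw or row-and-column corrected B-score, differing from the plate sample mean either way at a set confidence level, mostly lower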
# M1 ag = agonists of M1 muscarinic receptor; B-score at 10 µM; CHO-M1 cells, Fluo-4 calcium fluorescence, agonist mode; hits give high values; hit rate 3% among 64,000; AID 626;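 active = fluorescence rise, raw or as B-score row- and column-corrected plate score, outside the 99.7% band of its plate's samples, either direction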
# MT1-MMP txn act = MT1-MMP promoter transcription activation; HT1080 MT1-MMP promoter luciferase reporter, luminescence, overnight; hits give high values; activation factor at 10 µM; hit rate 0.16% among 86,000; AID 750;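 active = activation factor of at least 2 for MT1-MMP transcription at 10 µM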
# RORA act = activators of human nuclear receptor RORA. hit rate 1.5% among 65,000. AID 560. P35398. activation, % at 10 µM. CHO-K1 Gal4-RORA LBD luciferase reporter, luminescence; percent increase over mock-subtracted basal signal;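 active = activation above the mean of all tested compounds plus 3 SD, cut at about 49% in these data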;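 also: 0% = DMSO-treated RORA cells and 100% = added signal equal to DMSO minus mock-transfected cells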
# SF1 activator = activates the human nuclear receptor SF-1; Q13285; CHO-K1 Gal4-SF-1 LBD luciferase reporter; % increase over DMSO SF-1-specific signal; activation, % at 10 µM; hit rate 1.9% among 65,000; AID 522;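 active = activation above the mean activation of all tested compounds plus 3 SD, cut at about 50% in these data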
# Target sequence (Q13285 whole entry, looked up, the tested form may be a part): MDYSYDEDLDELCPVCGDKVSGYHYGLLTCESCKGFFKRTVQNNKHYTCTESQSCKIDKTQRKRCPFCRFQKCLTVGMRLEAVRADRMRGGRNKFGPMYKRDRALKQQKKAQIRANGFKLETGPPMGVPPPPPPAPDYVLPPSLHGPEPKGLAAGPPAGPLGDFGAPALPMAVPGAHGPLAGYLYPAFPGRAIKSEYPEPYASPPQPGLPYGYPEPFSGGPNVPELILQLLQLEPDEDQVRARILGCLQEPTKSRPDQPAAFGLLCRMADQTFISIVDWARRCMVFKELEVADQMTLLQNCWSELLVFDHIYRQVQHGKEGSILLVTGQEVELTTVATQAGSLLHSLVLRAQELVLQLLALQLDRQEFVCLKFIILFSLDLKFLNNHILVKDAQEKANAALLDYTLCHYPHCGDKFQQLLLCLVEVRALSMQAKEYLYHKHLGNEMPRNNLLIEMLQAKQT
#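 Material: Gal4–SF-1 LBD one-hybrid luciferase reporter in CHO-K1 cells | Amount: 4,000 cells per well | Compound dosing: 10 µM single point, 1% DMSO | Schedule: 20 h compound treatment, 37 °C | Measured by: SteadyLite luciferase luminescence | Evaluation: Percent activation versus DMSO | Control set: DMSO-treated SF-1-transfected cells as negative, DMSO-treated mock-transfected cells lacking SF-1 as background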
# M1 antag confirm = confirmation of rat M1 muscarinic receptor antagonists; shares compounds with M1 antagonist; CHO-M1 cells, Fluo-4 calcium, ACh EC80 antagonism; hits give low values; calcium response (max-min fluorescence) at 10 µM; hit rate 43% among 1,700; AID 677;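 active = calcium response below the same-plate mean of wells given acetylcholine alone at its 80%-effect dose, minus 3 SD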;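 also: raw fluorescence intensity difference in arbitrary instrument units and not normalized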
# mGluR4 antag = selectivity test for M1 antagonists: human mGluR4 receptor | shares compounds with M1 antagonist | CHO-mGluR4 calcium flux, Fluo-4 fluorescence, glutamate EC80; hits give low values | fluorescence response (max-min) at 10 µM | hit rate 0.9% among 1,700 | AID 678;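 active = fluorescence response below the plate's average for near-maximal glutamate wells, less 3 SD of those wells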;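 also: raw unnormalized fluorescence span taken in the window right after glutamate addition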
# * = called active by the depositor; . = no result shown.
SMILES,M1 antagonist,M1 ag,MT1-MMP txn act,RORA act,SF1 activator,M1 antag confirm,mGluR4 antag
CNC(=O)c1nnn(Cc2ccccc2)c1NC(=O)C(F)(F)F,0.366,-1.52,1.3,0.3,8.3,.,.
O=C(CCCN1C(=O)c2cccc3cccc(c23)C1=O)N1CCc2ccccc2C1,.,.,1,.,.,.,.
O=C(NCCCN1CCCC1)c1ccc(CS(=O)(=O)c2ccc(Br)cc2)o1,-1.21,0.841,1.1,-11.7,-0.9,.,.
O=C(Nc1ccc(O)cc1)C1CC=CCC1 (configuration not stated),-0.449,-1.15,1.2,.,.,.,.
Cc1cc(=O)n(C)c(=O)n1CCCCCN1CCCC1,-1.63*,0.159,1,11.0,9.2,660,249
Cc1cc(C)n(-c2nncn2/N=C/c2ccccc2F)n1,-3.33*,-1,1.2,-2.6,-8.0,576,233
CCC(=Nc1ccc(Cc2ccncc2)cc1)c1c(O)n(C)c(=O)n(C)c1=O,-2.87*,7.65,0.9,-13.4,-15.1,548*,224
Cc1ccc(N(C=NC#N)CC(=O)N2CCN(c3ccccc3)CC2)cc1,-3.39*,0.2,1,2.9,-2.9,565,212
CCOC(=O)c1[nH]c2ccc(Br)cc2c1NC(=O)CCN1CCCCC1,-14.6*,-0.575,1.3,-14.8,-10.0,25.4*,143*
COc1ccccc1-n1c(=O)oc2ccc(Cl)cc2c1=O,-1.47,-2.43,1.3,-9.6,-1.5,.,.
COc1ccc2cc3cc(C(=O)NCCN4CCN(Cc5ccccc5)CC4)oc3nc2c1,-2.2*,1,1.6,25.1,23.0,486*,254
COCCCNC(=O)c1ccc(Cn2c(=O)c3ccccc3n(Cc3ccccc3C#N)c2=O)cc1,.,.,1.1,.,.,.,.
CCc1ccccc1OCCCCN1CCCC1,-4.32*,-0.672,1,12.4,17.6,517,272
Cn1c(CCN2CCCCC2)nc2cc(NC(=O)NC3CCCCC3)ccc21,-4.72*,-0.333,1,9.8,3.5,263*,228
CC(C)C[C@H](NC(=O)OC(C)(C)C)c1nnc(SCc2cccc(F)c2)o1,-1.64,0.701,1.2,13.2,-13.6,.,.
CCc1nc2c(sc3nc(N4CCOCC4)c4c(c32)CC(C)(C)OC4)c(=O)o1,0.82,-0.29,1.1,-1.8,8.1,.,.
Cc1ccc(-c2nnc(-c3ccccc3)o2)cc1Br,0.619,-0.345,1.6,8.3,42.8,.,.
CCOc1ccc(S(=O)(=O)Nc2cccc(Cl)c2)cc1,-0.559,1.6,1,12.3,0.7,.,.
CCC(C)(C)n1nnnc1C(c1cc2cc(OC)ccc2[nH]c1=O)N1CCc2ccccc21 (configuration not stated),-16.3*,0.229,1.1,-11.4,-3.5,486,198
CCOC(=O)c1[nH]c2ccc(Br)cc2c1NC(=O)CCN1CCN(C(=O)OCC)CC1,-0.504,2.6,1.2,-6.7,1.8,.,.
COc1cccc(-c2noc(C3CCCN(S(=O)(=O)c4cccc(Cl)c4C)C3)n2)c1 (configuration not stated),0.484,0.241,0.9,8.1,1.5,.,.
COC(=O)[C@@H]1C[C@@H]2CC[C@@H](O)C[C@@H]2N1Cc1ccc(-c2ccccc2)cc1,.,.,1.1,.,.,.,.
c1ccc(-n2ncc3c(N4CCN(c5ccccn5)CC4)nc(N4CCOCC4)nc32)cc1,0.694,0.377,1,-29.0,7.4,.,.
COCCCNC(CC(=O)Nc1ccc(N(C)C)cc1)C(=O)O (configuration not stated),0.229,-0.925,1.1,-1.1,-12.1,.,.
Cc1nc(N2CCCCC2)c2sc(=S)n(C)c2n1,0.414,0.528,1.1,-16.6,-11.0,.,.
SMILES,M1 antagonist,M1 ag,MT1-MMP txn act,RORA act,SF1 activator,M1 antag confirm,mGluR4 antag
C=CCc1ccccc1OCCCCN1CCCC1,-3.42*,0.197,1.1,10.7,0.7,367*,249
CCOc1cccc(N2C(=O)CC(NCc3ccc(S(N)(=O)=O)cc3)C2=O)c1 (configuration not stated),-0.465,-0.351,1.1,-7.4,-14.6,.,.
COc1ccc(-c2cc(C(=O)N3CCN(C(c4ccccc4)c4ccccc4)CC3)no2)cc1,0.0546,-1.77,1.2,4.4,-13.4,.,.
CC(=O)Nc1ccc(Cl)cc1C(=O)O,-0.186,-0.754,1.2,-5.0,-7.3,.,.
CCN1CCN(CCCNC(=O)c2cc3cc4ccc(OC)cc4nc3o2)CC1,-3.88*,-0.0681,1.2,20.3,6.9,563,251
CCCc1[nH]nc2c1C(Cc1ccccc1)C(C#N)=C(N)O2 (configuration not stated),-2.25*,0.302,1.1,-18.6,3.9,642,239
Cc1cc(S(=O)(=O)Nc2ccc(F)cc2)c(C)s1,.,.,1.2,.,.,.,.
CC(=O)Nc1ccc(Oc2ncccn2)c(Cl)c1,.,.,1.1,.,.,.,.
Cn1c(SCc2nc3ccccc3n2CCO)nc2ccccc21,-2.56*,-0.585,0.9,-10.5,-1.1,647,225
Cc1ccc2cc3c(nc2c1)N(Cc1ccco1)CC3,-1.31*,-0.665,1.3,1.1,-0.7,319*,194
CCOC(=O)c1c(-c2cccs2)csc1NC(=O)CSc1ncn[nH]1,-2.66*,-0.391,1,4.2,28.9,621,235
CCN(CC(=O)NC1CCCCC1)S(=O)(=O)c1ccc(Cl)cc1,-3.21*,-0.436,0.9,-16.7,2.6,680,228
COc1ccc(NC(=O)c2ccc(Cl)c(S(=O)(=O)N3CCc4ccccc4C3)c2)cn1,-1.46*,0.241,1.1,-7.0,5.4,681,210
CCCC(C)c1nnc(NC(=O)C2CCCO2)s1 (configuration not stated),-3.5*,0.735,1.3,16.9,11.4,198*,246
O=C(CN(CCc1ccccc1)C(=O)CNS(=O)(=O)c1ccc(F)cc1)NCC1CCCO1 (configuration not stated),-2.32*,0.0743,1.1,15.0,-9.8,642,238
COc1cc2c(cc1OC)C(C(=O)NCc1cccnc1)C(c1cccnc1)N(C)C2=O (configuration not stated),.,.,1.2,23.5,-11.9,.,.
C[C@H]1C2=C3[C@@H](C[C@H]4C(=O)N(c5ccccc5)C(=O)[C@H]4[C@H]3[C@@]3(Cc4ccccc4)C(=NCCc4c[nH]c5ccccc45)OC(=O)N3C2=O)[C@H]2C(=O)N(c3ccccc3)C(=O)[C@H]21,.,.,1.2,.,.,.,.
O=C1CC(Cc2ccccc2)C(=O)N1CCCn1ccnc1 (configuration not stated),-2.78*,0.551,0.9,.,.,614,186
CCOC(=O)C1CCCN(CC(=O)Nc2c(C(=O)OC)[nH]c3ccccc23)C1 (configuration not stated),-5.75*,-0.106,1.1,9.9,12.8,552*,147
CCCN(CCO)Cc1cccc(Cl)c1,-2.57*,-0.0125,1.1,-12.8,10.4,715,194

# Source: PubChem BioAssay (several laboratories)
